What was measured:
[1] = target: Mitogen-activated protein kinase 1 (Homo sapiens) (UniProt P28482); assay: Inhibition of human Mitogen-activated protein kinase 2 at 30 uM
Summary of the method: (§1)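 Kinase activity assayed with ATP at 100 µM, deliberately higher than usual assay ATP levels because the inhibitors are assumed ATP-competitive. Results are reported as percent inhibition of each kinase.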

[2] = target: cAMP-dependent protein kinase (PKA) (Homo sapiens) (UniProt P22694+P17612+P22612); assay: Inhibition of human cAMP-dependent protein kinase (PKA); assay type: protein assay; design: concentration or dose not given beside the values; conditions: concentration not given here
[3] = target: Mitogen-activated protein kinase 8 (Homo sapiens) (UniProt P45983); assay: Inhibition of human c-Jun N-terminal kinase-1 alpha-1 at 30 uM; summary of the method: as §1
[4] = target: Glycogen synthase kinase-3 beta (Homo sapiens) (UniProt P49841); assay: Inhibition of human Glycogen synthase kinase-3 beta at 30 uM; summary of the method: as §1
[5] = target: Mitogen-activated protein kinase 9 (Homo sapiens) (UniProt P45984); assay: Inhibition of human c-Jun N-terminal kinase-2 alpha-2 at 30 uM; summary of the method: as §1
[6] = target: RAC-alpha serine/threonine-protein kinase (Homo sapiens) (UniProt P31749); assay: Inhibition of human Protein kinase B alpha at 30 uM; summary of the method: as §1
[7] = target: Ca2+/calmodulin-dependent protein kinase II (CaM kinase II) (Rattus norvegicus) (UniProt P11275+P08413+P15791+P11730); assay: Inhibition of rat Calcium/calmodulin-dependent protein kinase type II at 30 uM; assay type: protein assay; summary of the method: as §1
[8] = target: Dual specificity mitogen-activated protein kinase kinase 1 (Homo sapiens) (UniProt Q02750); assay: Inhibition of human Mitogen activated protein kinase kinase 1 (MEK1) at 30 uM; summary of the method: as §1
[9] = target: Protein kinase C alpha type (Homo sapiens) (UniProt P17252); assay: Inhibition of human Protein kinase C alpha; design: concentration or dose not given beside the values; conditions: concentration not given here
[10] = target: RAF proto-oncogene serine/threonine-protein kinase (Homo sapiens) (UniProt P04049); assay: Inhibition of human RAF proto-oncogene serine/threonine-protein kinase at 30 uM; summary of the method: as §1
[11] = target: Tyrosine-protein kinase Lck (Homo sapiens) (UniProt P06239); assay: Inhibition of human lymphocyte protein tyrosine kinase Lck at 30 uM; summary of the method: as §1
[12] = target: Mitogen-activated protein kinase 14 (Homo sapiens) (UniProt Q16539); assay: Inhibition of human stress-activated protein kinase-2 alpha (p38 MAP-kinase) at 30 uM; summary of the method: as §1
[13] = target: Rho-associated protein kinase 2 (Homo sapiens) (UniProt O75116); assay: Inhibition of human Rho-dependent protein kinase-II at 30 uM
[14] = target: Mitogen-activated protein kinase 10 (Rattus norvegicus) (UniProt P49187); assay: Inhibition of rat c-Jun N-terminal kinase-3 at 30 uM; summary of the method: as §1
Mitogen-activated protein kinase 10 (Rattus norvegicus), sequence (P49187 whole entry): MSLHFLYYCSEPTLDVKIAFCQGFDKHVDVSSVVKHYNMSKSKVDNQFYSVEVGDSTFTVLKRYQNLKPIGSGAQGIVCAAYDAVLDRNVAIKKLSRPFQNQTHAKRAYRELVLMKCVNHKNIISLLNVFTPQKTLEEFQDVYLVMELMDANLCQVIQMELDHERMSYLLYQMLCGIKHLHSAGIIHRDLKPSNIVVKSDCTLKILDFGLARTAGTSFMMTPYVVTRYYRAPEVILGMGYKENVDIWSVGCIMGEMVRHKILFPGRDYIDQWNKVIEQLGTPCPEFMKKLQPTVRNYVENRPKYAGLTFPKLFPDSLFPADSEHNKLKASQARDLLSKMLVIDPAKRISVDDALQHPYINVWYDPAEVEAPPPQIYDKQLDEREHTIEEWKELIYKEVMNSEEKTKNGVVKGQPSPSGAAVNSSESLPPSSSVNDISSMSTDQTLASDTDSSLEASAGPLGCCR

Dual specificity mitogen-activated protein kinase kinase 1 (Homo sapiens), sequence (Q02750 whole entry): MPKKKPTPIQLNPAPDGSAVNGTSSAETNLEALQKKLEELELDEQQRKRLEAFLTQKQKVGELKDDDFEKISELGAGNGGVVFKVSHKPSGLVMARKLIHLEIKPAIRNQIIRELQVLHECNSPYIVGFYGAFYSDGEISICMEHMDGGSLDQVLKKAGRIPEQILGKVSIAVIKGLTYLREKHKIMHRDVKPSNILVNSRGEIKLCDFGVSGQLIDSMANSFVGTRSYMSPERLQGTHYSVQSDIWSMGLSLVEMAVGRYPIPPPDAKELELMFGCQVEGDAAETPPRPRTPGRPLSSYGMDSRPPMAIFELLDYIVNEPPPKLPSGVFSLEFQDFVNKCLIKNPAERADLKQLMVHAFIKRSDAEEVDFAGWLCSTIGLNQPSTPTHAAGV
Mitogen-activated protein kinase 14 (Homo sapiens), sequence (Q16539 whole entry): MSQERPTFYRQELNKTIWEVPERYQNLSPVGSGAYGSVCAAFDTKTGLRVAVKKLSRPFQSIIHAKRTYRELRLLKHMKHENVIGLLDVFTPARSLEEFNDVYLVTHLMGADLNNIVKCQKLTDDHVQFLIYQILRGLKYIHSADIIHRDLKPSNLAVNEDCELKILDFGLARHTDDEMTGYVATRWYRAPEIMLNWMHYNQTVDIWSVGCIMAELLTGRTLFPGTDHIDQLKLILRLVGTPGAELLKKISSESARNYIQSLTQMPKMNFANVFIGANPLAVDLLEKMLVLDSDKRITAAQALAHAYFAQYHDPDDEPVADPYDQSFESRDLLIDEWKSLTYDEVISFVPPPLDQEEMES
Mitogen-activated protein kinase 9 (Homo sapiens), sequence (P45984 whole entry, looked up): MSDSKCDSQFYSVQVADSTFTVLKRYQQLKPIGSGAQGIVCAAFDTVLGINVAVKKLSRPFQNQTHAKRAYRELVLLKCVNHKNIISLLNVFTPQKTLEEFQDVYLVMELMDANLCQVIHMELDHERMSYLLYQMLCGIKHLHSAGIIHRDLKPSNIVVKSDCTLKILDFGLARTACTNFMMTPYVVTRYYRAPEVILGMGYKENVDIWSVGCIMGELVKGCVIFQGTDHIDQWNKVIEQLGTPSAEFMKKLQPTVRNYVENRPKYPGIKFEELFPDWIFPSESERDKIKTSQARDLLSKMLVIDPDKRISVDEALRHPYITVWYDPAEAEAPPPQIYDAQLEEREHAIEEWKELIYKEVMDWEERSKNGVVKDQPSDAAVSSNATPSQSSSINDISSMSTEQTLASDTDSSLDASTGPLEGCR
Mitogen-activated protein kinase 8 (Homo sapiens), sequence (P45983 whole entry): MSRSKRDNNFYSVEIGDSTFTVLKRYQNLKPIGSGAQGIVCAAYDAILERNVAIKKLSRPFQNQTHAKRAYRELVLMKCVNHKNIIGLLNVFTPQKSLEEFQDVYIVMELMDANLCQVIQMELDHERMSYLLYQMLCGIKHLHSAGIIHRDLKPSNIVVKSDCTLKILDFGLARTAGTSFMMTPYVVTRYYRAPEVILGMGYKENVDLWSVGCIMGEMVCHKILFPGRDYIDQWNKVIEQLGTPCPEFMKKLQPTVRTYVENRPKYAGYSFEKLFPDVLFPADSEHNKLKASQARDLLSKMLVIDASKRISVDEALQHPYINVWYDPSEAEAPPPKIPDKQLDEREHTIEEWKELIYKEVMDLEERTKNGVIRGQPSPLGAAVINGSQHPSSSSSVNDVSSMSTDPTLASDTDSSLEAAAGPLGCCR
Glycogen synthase kinase-3 beta (Homo sapiens), sequence (P49841 whole entry, looked up): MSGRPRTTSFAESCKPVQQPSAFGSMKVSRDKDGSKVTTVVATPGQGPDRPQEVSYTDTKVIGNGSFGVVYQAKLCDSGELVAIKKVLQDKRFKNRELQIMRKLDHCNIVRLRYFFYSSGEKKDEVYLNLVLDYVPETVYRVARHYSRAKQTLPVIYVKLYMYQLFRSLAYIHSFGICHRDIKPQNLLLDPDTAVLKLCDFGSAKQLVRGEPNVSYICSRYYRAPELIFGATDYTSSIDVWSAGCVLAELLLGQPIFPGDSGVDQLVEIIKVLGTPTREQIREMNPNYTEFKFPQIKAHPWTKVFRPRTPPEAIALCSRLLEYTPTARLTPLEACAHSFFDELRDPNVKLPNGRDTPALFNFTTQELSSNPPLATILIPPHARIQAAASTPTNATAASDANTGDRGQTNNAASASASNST
Mitogen-activated protein kinase 1 (Homo sapiens), sequence (P28482 whole entry): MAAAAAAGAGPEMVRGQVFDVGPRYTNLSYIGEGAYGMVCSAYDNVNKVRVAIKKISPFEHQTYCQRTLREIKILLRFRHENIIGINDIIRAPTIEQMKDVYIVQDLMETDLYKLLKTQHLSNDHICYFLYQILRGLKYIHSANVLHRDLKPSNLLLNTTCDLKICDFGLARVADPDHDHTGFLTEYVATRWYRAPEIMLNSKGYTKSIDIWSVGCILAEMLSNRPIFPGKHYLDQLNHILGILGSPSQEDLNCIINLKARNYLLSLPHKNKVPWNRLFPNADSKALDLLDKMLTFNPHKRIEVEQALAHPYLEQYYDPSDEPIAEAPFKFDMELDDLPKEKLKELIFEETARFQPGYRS
Tyrosine-protein kinase Lck (Homo sapiens), sequence (P06239 2-509 limits assumed): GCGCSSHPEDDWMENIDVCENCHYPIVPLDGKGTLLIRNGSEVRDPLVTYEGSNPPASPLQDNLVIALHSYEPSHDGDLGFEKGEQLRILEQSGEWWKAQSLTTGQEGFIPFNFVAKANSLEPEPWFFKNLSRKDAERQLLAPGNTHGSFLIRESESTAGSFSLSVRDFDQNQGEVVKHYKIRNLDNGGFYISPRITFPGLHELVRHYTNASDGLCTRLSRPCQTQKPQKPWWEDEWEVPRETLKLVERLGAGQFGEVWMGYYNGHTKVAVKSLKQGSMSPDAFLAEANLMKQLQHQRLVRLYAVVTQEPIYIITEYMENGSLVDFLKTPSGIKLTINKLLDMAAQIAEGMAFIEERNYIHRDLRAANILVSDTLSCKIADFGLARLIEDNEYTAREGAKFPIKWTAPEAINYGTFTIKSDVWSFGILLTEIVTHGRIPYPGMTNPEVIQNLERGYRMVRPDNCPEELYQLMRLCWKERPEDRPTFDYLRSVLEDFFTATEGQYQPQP
RAF proto-oncogene serine/threonine-protein kinase (Homo sapiens), sequence (P04049 whole entry): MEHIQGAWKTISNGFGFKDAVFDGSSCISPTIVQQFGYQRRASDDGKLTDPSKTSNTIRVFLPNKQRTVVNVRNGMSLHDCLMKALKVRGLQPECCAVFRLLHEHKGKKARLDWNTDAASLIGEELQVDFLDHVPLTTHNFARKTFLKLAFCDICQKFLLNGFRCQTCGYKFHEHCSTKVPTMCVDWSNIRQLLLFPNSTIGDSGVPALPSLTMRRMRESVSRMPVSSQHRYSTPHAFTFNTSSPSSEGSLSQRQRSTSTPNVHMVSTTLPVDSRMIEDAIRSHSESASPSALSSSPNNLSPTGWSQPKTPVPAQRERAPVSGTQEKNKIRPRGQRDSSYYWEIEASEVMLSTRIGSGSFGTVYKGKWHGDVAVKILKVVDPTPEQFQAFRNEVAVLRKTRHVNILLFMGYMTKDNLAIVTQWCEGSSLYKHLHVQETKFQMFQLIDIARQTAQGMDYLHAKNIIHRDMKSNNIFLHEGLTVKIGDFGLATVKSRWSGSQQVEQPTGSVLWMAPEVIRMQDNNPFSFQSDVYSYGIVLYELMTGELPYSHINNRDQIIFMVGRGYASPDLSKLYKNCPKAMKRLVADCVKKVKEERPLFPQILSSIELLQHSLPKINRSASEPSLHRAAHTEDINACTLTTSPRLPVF

| inhibition [1] | inhibition [2] | inhibition [3] | inhibition [4] | inhibition [5] | inhibition [6] | inhibition [7] | inhibition [8] | inhibition [9] | inhibition [10] | inhibition [11] | inhibition [12] | inhibition [13] | inhibition [14] | Structure (SMILES) |
| --- | --- | --- | --- | --- | --- | --- | --- | --- | --- | --- | --- | --- | --- | --- |
| 0% | 0% | 0% | 0% | 0% | 1% | 0% | 4% | 0% | 0% | 16% | 64% | 5% | 0% | Fc1ccc(Sc2ncnc3c2ncn3Cc2ccccc2)cc1 |
| 0% | 0% | 0% | 19% | 0% | 1% | 0% | 0% | 5% | 0% | 23% | 23% | 0% | 0% | Cn1c(Br)nc2c(Sc3ccccc3)ncnc21 |
| 0% | 0% | 0% | 0% | 0% | 13% | 0% | 1% | 0% | 0% | 12% | 67% | 2% | 0% | Fc1ccc(Cn2cnc3c(Sc4ccccc4)ncnc32)cc1 |
| 0% | 0% | 0% | 0% | 0% | 33% | 10% | 0% | 18% | 0% | 11% | 3% | 0% | 0% | Cn1c(C#CCCO)nc2c(Sc3ccccc3)ncnc21 |
| 0% | 0% | 0% | 4% | 0% | 4% | 8% | 3% | 8% | 0% | 30% | 27% | 1% | 6% | Cn1c(-c2ccc([S+](C)[O-])cc2)nc2c(Sc3ccccc3)ncnc21 (stereo not given) |
| 9% | 7% | 9% | 11% | 11% | 15% | 8% | 9% | 14% | 12% | 21% | 16% | 8% | 14% | Cn1cnc2c(-c3ccccc3)ncnc21 |
| 2% | 0% | 2% | 4% | 6% | 0% | 3% | 36% | 15% | 43% | 52% | 79% | 42% | 5% | Fc1ccc(Sc2[nH]cnc3nccc2-3)cc1 |
| 4% | 0% | 0% | 11% | 0% | 0% | 6% | 41% | 23% | 22% | 56% | 56% | 36% | 0% | c1ccc(Sc2[nH]cnc3nccc2-3)cc1 |

Second part, the compound before the results:

| Structure (SMILES) | inhibition [1] | inhibition [2] | inhibition [3] | inhibition [4] | inhibition [5] | inhibition [6] | inhibition [7] | inhibition [8] | inhibition [9] | inhibition [10] | inhibition [11] | inhibition [12] | inhibition [13] | inhibition [14] |
| --- | --- | --- | --- | --- | --- | --- | --- | --- | --- | --- | --- | --- | --- | --- |
| CSc1ccc(-c2nc3c(Sc4ccc(F)cc4)ncnc3n2C)cc1 | 0% | 0% | 3% | 5% | 5% | 0% | 7% | 4% | 0% | 1% | 1% | 15% | 0% | 3% |
| Nc1ncnc2c1ncn2Cc1ccc(F)cc1 | 0% | 0% | 0% | 5% | 0% | 0% | 9% | 7% | 16% | 16% | 22% | 8% | 0% | 9% |
| Cn1c(-c2ccc([S+](C)[O-])cc2)nc2c(Sc3ccc(F)cc3)ncnc21 (stereo not given) | 0% | 4% | 0% | 4% | 1% | 10% | 12% | 1% | 15% | 4% | 30% | 44% | 0% | 10% |
| Cn1cnc2c(/C=C/c3ccccc3)ncnc21 | 0% | 0% | 0% | 0% | 0% | 0% | 4% | 0% | 7% | 8% | 1% | 12% | 0% | 8% |
| c1ccc(C[n+]2c[nH]c3ncncc32)cc1 | 7% | 0% | 0% | 13% | 4% | 9% | 7% | 4% | 18% | 10% | 7% | 6% | 7% | 13% |
| Fc1ccc(Cn2cnc3c(Sc4ccc(F)cc4)ncnc32)cc1 | 0% | 0% | 0% | 8% | 0% | 0% | 0% | 3% | 0% | 0% | 16% | 27% | 0% | 0% |
| Cn1cnc2c(SCc3ccc(F)cc3)ncnc21 | 8% | 0% | 10% | 14% | 6% | 11% | 5% | 7% | 12% | 16% | 5% | 21% | 6% | 9% |
| Fc1ccc(Cn2cnc3c(Cl)ncnc32)cc1 | 0% | 0% | 0% | 8% | 0% | 0% | 0% | 1% | 14% | 4% | 0% | 10% | 0% | 20% |
| Nc1ncnc2ncn(Cc3ccc(F)cc3)c12 | 5% | 7% | 4% | 0% | 7% | 0% | 8% | 8% | 14% | 28% | 0% | 8% | 6% | 25% |
| Cn1c(-c2ccccc2)nc2c(-c3ccc(F)cc3)ncnc21 | 1% | 0% | 2% | 26% | 8% | 31% | 5% | 5% | 17% | 24% | 17% | 23% | 0% | 12% |
| Cn1cnc2c(Nc3ccccc3)ncnc21 | 42% | 0% | 0% | 26% | 0% | 0% | 0% | 4% | 2% | 44% | 18% | 0% | 0% | 5% |
| Clc1ncnc2c1ncn2Cc1ccccc1 | 0% | 2% | 0% | 0% | 0% | 0% | 7% | 3% | 17% | 4% | 0% | 11% | 3% | 16% |
